Mdm2 MdmX PPI: human Mdm2/MdmX binding inhibition | AID 485346 | inhibition, % at 8 µM | hit rate 3% among 330,000 | SaOS-2 split-luciferase Mdm2/MdmX complementation, luminescence;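 active means inhibition of at least 50% at 8 µM in the primary screen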
Target sequence (O15151 whole entry, looked up): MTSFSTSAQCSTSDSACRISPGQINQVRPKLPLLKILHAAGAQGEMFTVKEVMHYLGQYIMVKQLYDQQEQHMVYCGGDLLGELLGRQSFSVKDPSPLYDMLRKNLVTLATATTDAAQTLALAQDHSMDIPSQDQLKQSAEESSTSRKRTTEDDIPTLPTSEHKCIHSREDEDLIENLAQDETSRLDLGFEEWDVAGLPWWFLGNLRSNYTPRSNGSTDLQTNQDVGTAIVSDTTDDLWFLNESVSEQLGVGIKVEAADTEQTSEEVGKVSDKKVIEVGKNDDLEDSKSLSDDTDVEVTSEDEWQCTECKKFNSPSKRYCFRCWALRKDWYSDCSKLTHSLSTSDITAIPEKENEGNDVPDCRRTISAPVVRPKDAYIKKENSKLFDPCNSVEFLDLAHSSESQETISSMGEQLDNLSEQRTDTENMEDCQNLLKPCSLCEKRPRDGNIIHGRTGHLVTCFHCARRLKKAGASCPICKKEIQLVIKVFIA
Target sequence (Q00987 whole entry, looked up): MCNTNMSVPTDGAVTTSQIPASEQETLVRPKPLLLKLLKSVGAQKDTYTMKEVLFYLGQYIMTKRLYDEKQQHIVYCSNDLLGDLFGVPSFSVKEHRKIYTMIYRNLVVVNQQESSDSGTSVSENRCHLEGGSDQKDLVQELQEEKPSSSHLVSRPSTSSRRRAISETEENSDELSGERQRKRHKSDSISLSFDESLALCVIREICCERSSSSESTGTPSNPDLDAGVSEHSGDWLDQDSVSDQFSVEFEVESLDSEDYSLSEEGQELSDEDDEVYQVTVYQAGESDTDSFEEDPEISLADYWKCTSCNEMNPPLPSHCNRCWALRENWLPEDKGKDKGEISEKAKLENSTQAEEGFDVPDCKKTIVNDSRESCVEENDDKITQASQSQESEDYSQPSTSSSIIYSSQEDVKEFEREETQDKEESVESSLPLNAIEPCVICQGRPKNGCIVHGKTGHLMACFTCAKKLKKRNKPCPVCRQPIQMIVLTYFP
UPR XBP1 act: activators of adaptive arm of unfolded protein response (XBP1); CHO-XBP1 luciferase reporter, IRE1-XBP1 UPR activation, luminescence; percent of tunicamycin response, DMSO as zero; activation, % at 20 µM; hit rate 0.33% among 330,000;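 active means versus positive control, 20 µM dose yields 30% or more activation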;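 further: 100% = tunicamycin at 10 µg/mL and 0% = DMSO only wells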
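Signal: luciferase luminescence; Assay system: CHO-XBP1 luciferase reporter cells; Amount: one thousand reporter cells per well; Dosing: 20 µM single concentration, DMSO 1%; Benchmarks: high control tunicamycin 10 µg/mL final, low control DMSO vehicle only; Schedule: 6 h compound exposure at 37 °C, 5% CO2; Evaluation: percent activation relative to tunicamycin reference.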
Beta apoptosis: beta cell apoptosis inhibition; protection from apoptosis, % (test concentration not listed); hit rate 0.8% among 300,000; INS-1E cytokine-induced death, ATP luminescence, 48 h; percent of positive-control rescue, neutral wells zero;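 active means Every replicate reaches about 75%, or at least half do and their mean reaches it too, limit read from the data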;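 further: 0% = cytokine-treated negative control wells and 100% = positive control rescue; higher means more ATP so stronger rescue from cytokine killing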
CSC inhib: blocks cancer stem cells | inhibition, % at 7.5 µM | cancer stem cell-like cells viability, luminescence | hit rate 1.1% among 300,000; in the data active means inhibition above about 75%; tested in HMLE shEcad cells
UPR CHOP act: activators of apoptotic arm of unfolded protein response (CHOP) | CHO-CHOP luciferase reporter, UPR activation, luminescence; percent of tunicamycin response over DMSO baseline | activation, % at 10 µM | hit rate 0.34% among 330,000 | AID 449763;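 active means at 10 µM dose, activation of 40% or more, normalized to positive control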;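 further: 100% = tunicamycin at 10 µg/mL and 0% = DMSO alone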
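System: CHO CHOP reporter cells. Amount: 500 cells per well. Buffer or medium: F12 medium, 10% FBS. Compound dosing: one dose, 10 µM in 0.5% DMSO. Incubation: 6 h compound exposure at 37 °C after overnight seeding. Technique: Steady-Glo luciferase luminescence. Benchmarks: tunicamycin and DMSO controls.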
SKKanGAS inh: blocks kanamycin growth of S. pyogenes SKKanGAS strain. BacTiter-Glo, 6 h. hit rate 1.3% among 300,000. AID 1662. inhibition, % at 7.5 µM;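 active means mean replicate score, as percent of positive control median, at least 50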;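 further: strain carries kanamycin resistance gene driven by streptokinase promoter and grows in 40 µg/ml kanamycin; loss of luminescence reflects streptokinase promoter inhibition or plain growth inhibition; 0% = median of DMSO wells and 100% = positive control at its reference dose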
Mdm2-MdmX conf: confirmation of human Mdm2/MdmX interaction inhibitors | hit rate 55% among 10,000 | inhibition, % at 8 µM | Mdm2-MdmX binding, luminescent assay | shares compounds with Mdm2 MdmX PPI; in the data active means inhibition above about 40%
FLuc counter: counter-screen for Mdm2/MdmX inhibitors: full-length luciferase. shares compounds with Mdm2 MdmX PPI. SaOS-2 full-length luciferase counterscreen, luminescence. inhibition, % at 8 µM. hit rate 77% among 6,200. AID 504607;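 active means mean inhibition at 8 µM reaching about 37%, which flags the compound as non-specific, limit read from the data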;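 further: p53-null SaOS-2 cells with luciferase driven by a doxycycline-inducible promoter; compound on cells about two nights before reading with doxycycline added after day one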
Starred values were filed as active, the others as inactive; / = no result given. This is a sample that favours compounds with a hit; in the whole collection about 4.8% have one here.

SMILES	Mdm2 MdmX PPI	UPR XBP1 act	Beta apoptosis	CSC inhib	UPR CHOP act	SKKanGAS inh	Mdm2-MdmX conf	FLuc counter
COc1ccccc1NC(=O)c1cnc(Nc2ccccc2OC)c2ccccc12	52*	4	26	66	-2	2	58*	66*
COc1ccc(C(CNc2nc(-c3cccnc3)nc3ccccc23)N(C)C)cc1 (stereo unspecified)	40	1	-3	5	-1	1	/	/
CC(C)N1CCc2c(sc(NC(=O)c3ccc(S(=O)(=O)N4CCc5ccccc54)cc3)c2C(N)=O)C1	100*	10	3	113*	3	7	30	/
Cc1c(Cl)cccc1NC(=S)NNc1ncc(C(F)(F)F)cc1Cl	64*	2	32	33	2	-3	72*	42*
Cc1ccc(Nc2nc(N)nc(CCl)n2)cc1	83*	-4	-4	-12	16	-4	79*	59*
C=CCn1c(COc2ccccc2F)nnc1SCC(=O)Nc1cc2oc3ccccc3c2cc1OC	54*	7	-1	27	-4	28	33	/
CCC(=O)N1CCN(c2ccc(NC(=O)c3cc4ccccc4o3)cc2Cl)CC1	82*	-7	32	34	-2	20	25	/
OC(c1cc(-c2ccc(C(F)(F)F)cc2)nc(C(F)(F)F)c1)C1CCCCN1 (stereo unspecified)	96*	11	108*	104*	36	12	98*	52*
O=[N+]([O-])c1cccc(/C=N/Nc2cc(N3CCOCC3)ncn2)c1	59*	-8	-11	3	0	-4	33	/
O=C(NNC(=O)c1cc(Br)ccc1O)c1csc(N2CCOCC2)n1	64*	-2	10	/	-1	/	44*	59*
COc1ccc(-c2csc3ncnc(NCCN4CCOCC4)c23)cc1	61*	0	-16	47	0	-4	65*	36*
C[C@]12c3[nH]c4ccccc4c3CCN1C(=O)C(CC(=O)NCCN1CCOCC1)C[C@@H]2C(=O)N1CCCCC1 (stereo partly specified)	5	-3	-5	/	0	/	/	/
CCC/C(O)=C1\C(=O)CCCC1=NCCc1c(C)[nH]c2ccccc12	6	-1	-2	/	2	-3	/	/
CCN1C(=O)c2cccc3c(NC(=O)c4ccc(S(=O)(=O)N5CCOCC5)cc4)ccc1c23	51*	2	-2	-1	2	3	49*	94*
Cc1ccc(OC(C)C(=O)N(C)Cc2ccccc2)c([N+](=O)[O-])n1 (stereo unspecified)	1	-3	0	-14	1	3	/	/
O=C(CCC(=O)N(CC(=O)NC1CCCC1)c1ccccc1F)Nc1nccs1	-8	1	6	/	-1	-2	/	/
Cc1ccc(S(=O)(=O)N2CC(C)C(=O)CC2C)cc1 (stereo unspecified)	15	1	-1	3	1	0	/	/
CCOc1ccc(C(=O)NC(=S)Nc2ncccc2C)cc1[N+](=O)[O-]	78*	2	2	-8	2	-6	8	/
O=C(CSc1nc2ccccc2o1)Nc1cc(C(F)(F)F)ccc1N1CCOCC1	29	0	0	3	-1	2	/	/
N/C(=N\c1nc2ccccc2o1)NC(=O)c1ccccc1	-55	0	-4	16	5	4	/	/
COc1ccc(-c2ccccc2[C@H]2[C@@H]3C=CC[C@@H](C)[C@@H]3C(=O)N2Cc2ccccc2)cc1	69*	0	/	/	3	/	22	/
O=C(Oc1cccc2cccnc12)c1cccc([N+](=O)[O-])c1	-2	12	1	-14	9	22	/	/
Cc1cc(NC(=O)c2cc(-c3cccnc3)nc3c(C)c(C)ccc23)no1	13	-4	-9	-4	-1	3	/	/
FC(F)(F)c1cc(C(F)(F)F)c2ccc(N3CCOCC3)nc2n1	-4	3	0	-6	0	1	/	/
O=C(c1cc(C2CC2)nc2ccccc12)N1N=C(C(F)F)CC1(O)C(F)F (stereo unspecified)	11	3	26	12	-1	-4	/	/
SMILES	Mdm2 MdmX PPI	UPR XBP1 act	Beta apoptosis	CSC inhib	UPR CHOP act	SKKanGAS inh	Mdm2-MdmX conf	FLuc counter
Cc1ccc(S(=O)(=O)CCC(=O)Nc2nc(-c3ccncc3)cs2)cc1	88*	-4	-18	-7	1	0	58*	37*
CN1CCN(c2ncnc3c2c(-c2ccccc2)cn3-c2ccc(F)cc2)CC1	22	1	1	23	0	-10	/	/
COc1ccc(NC(=O)c2cc3c(CO)cnc(C)c3oc2=Nc2cccc(F)c2)c(OC)c1	72*	-7	7	17	3	9	74*	28
c1ccc(CNc2nc(-c3ccccc3)nc3ccccc23)cc1	24	0	/	38	0	-1	/	/
Cc1nnnn1/C(=C\c1ccccc1)C(=O)OCC(=O)NC1CCCCC1	62*	-3	-30	25	4	6	45*	45*
COc1ccc(Cl)cc1C(=O)OCC(=O)c1ccc[nH]1	-8	2	-1	/	1	/	/	/
COc1ccc(C2c3[nH]c4ccccc4c3CCN2Cc2cccn2-c2ncccn2)cc1C (stereo unspecified)	47	0	40	-4	0	6	/	/
CCC(=O)N1N=C(c2cccs2)CC1c1ccc(C)cc1 (stereo unspecified)	-12	0	3	-6	0	17	/	/
CC(C)(C)OC(=O)N1CCC(NC(=O)c2nc[nH]c2C(=O)N2CCN(c3ccccc3)CC2)CC1	-25	-1	-7	-3	0	/	/	/
Cc1ccc2nc(-c3cccc(S(=O)(=O)N4CC(C)OC(C)C4)c3)cn2c1 (stereo unspecified)	23	0	2	-9	2	-2	/	/
C=CC[C@]12CC=CC(=O)[C@@]1(O)O[C@H](c1ccc(OC)c(OC)c1)[C@H]2C	50*	-1	-6	39	8	0	30	/
CN(CCO)c1cc(Sc2nc3ccccc3s2)c2nonc2c1[N+](=O)[O-]	97*	-7	56	103*	-10	67*	97*	2
Cc1ccc(C(=O)N/C(=C\c2ccc(-c3ccc(Cl)cc3)o2)C(=O)NCCCN(C)C)cc1	93*	9	110*	6	4	10	94*	52*
NS(=O)(=O)c1cc(C(=O)N2CCNC(=O)C2)ccc1Cl	10	19	-6	-20	1	1	/	/
Cc1ccc(/C=N/NC(=O)Cc2ccc(Cl)cc2)c(O)c1	60*	0	83*	56	0	101*	54*	42*
COCCN(C(=O)c1cc2c(s1)CCC2)c1c(N)n(CC(C)C)c(=O)[nH]c1=O	15	2	-10	/	0	/	/	/
